Laboratory results published in ChEMBL document CHEMBL1275592, “AmpN-AmpG operon is essential for expression of L1 and L2 beta-lactamases in Stenotrophomonas maltophilia” (2010).
Values after ≈ are worked out from the molar mass of the structure shown.

Columns and labels:
Type in all cases: functional
[1] = system: Stenotrophomonas maltophilia; assay: Antimicrobial activity against Stenotrophomonas maltophilia KJN2 harboring pRK-G plasmid and ampN with xylE-Gmomega cassette insertion by Etest
Procedure, shortened: (§1)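 Imipenem and meropenem MICs were read from Etest strips, following the manufacturer's instructions.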

[2] = system: Stenotrophomonas maltophilia; assay: Antimicrobial activity against Stenotrophomonas maltophilia KJN2 harboring pRK415 plasmid and ampN with xylE-Gmomega cassette insertion by Etest; procedure, shortened: as §1
[3] = system: Stenotrophomonas maltophilia; assay: Antimicrobial activity against Stenotrophomonas maltophilia KJN2 harboring pRK-NG plasmid and ampN with xylE-Gmomega cassette insertion by Etest; procedure, shortened: as §1
[4] = system: Stenotrophomonas maltophilia; assay: Antimicrobial activity against ampN deficient Stenotrophomonas maltophilia KJ harboring ampG with xylE-Gmomega cassette insertion by Etest; procedure, shortened: as §1
[5] = system: Stenotrophomonas maltophilia; assay: Antimicrobial activity against Stenotrophomonas maltophilia KJ by Etest; procedure, shortened: as §1
[6] = system: Stenotrophomonas maltophilia; assay: Antimicrobial activity against Stenotrophomonas maltophilia KJN2 harboring pRK-EcG plasmid and ampN with xylE-Gmomega cassette insertion by Etest; procedure, shortened: as §1
[7] = system: Stenotrophomonas maltophilia; assay: Antimicrobial activity against ampN deficient Stenotrophomonas maltophilia KJ by Etest; procedure, shortened: as §1
[8] = system: Stenotrophomonas maltophilia; assay: Antimicrobial activity against Stenotrophomonas maltophilia KJN2 harboring ampN with xylE-Gmomega cassette insertion by Etest; procedure, shortened: as §1
[9] = system: Stenotrophomonas maltophilia; assay: Antimicrobial activity against Stenotrophomonas maltophilia KJN1 harboring ampN with xylE-Gmomega cassette insertion by Etest; procedure, shortened: as §1
[10] = system: Stenotrophomonas maltophilia; assay: Antimicrobial activity against Stenotrophomonas maltophilia KJG harboring ampG with xylE-Gmomega cassette insertion by Etest; procedure, shortened: as §1
[11] = system: Stenotrophomonas maltophilia; assay: Antimicrobial activity against Stenotrophomonas maltophilia KJN2 harboring pRK-NG plasmid and ampN with xylE-Gmomega cassette insertion by agar dilution method
Procedure, shortened: (§2)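 MICs were determined in triplicate by standard 2-fold serial agar dilution, following CLSI guidelines.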

[12] = system: Stenotrophomonas maltophilia; assay: Antimicrobial activity against Stenotrophomonas maltophilia KJN1 harboring ampN with xylE-Gmomega cassette insertion by agar dilution method; procedure, shortened: as §2
[13] = system: Stenotrophomonas maltophilia; assay: Antimicrobial activity against Stenotrophomonas maltophilia KJ by agar dilution method; procedure, shortened: as §2
[14] = system: Stenotrophomonas maltophilia; assay: Antimicrobial activity against ampN deficient Stenotrophomonas maltophilia KJ by agar dilution method; procedure, shortened: as §2
[15] = system: Stenotrophomonas maltophilia; assay: Antimicrobial activity against Stenotrophomonas maltophilia KJ harboring pRK415 plasmid by agar dilution method; procedure, shortened: as §2
[16] = system: Stenotrophomonas maltophilia; assay: Antimicrobial activity against ampN deficient Stenotrophomonas maltophilia KJ harboring ampG with xylE-Gmomega cassette insertion by agar dilution method; procedure, shortened: as §2
[17] = system: Stenotrophomonas maltophilia; assay: Antimicrobial activity against Stenotrophomonas maltophilia KJN2 harboring pRK415 plasmid and ampN with xylE-Gmomega cassette insertion by agar dilution method; procedure, shortened: as §2
[18] = system: Stenotrophomonas maltophilia; assay: Antimicrobial activity against Stenotrophomonas maltophilia KJ harboring pRK-NG plasmid by agar dilution method; procedure, shortened: as §2
[19] = system: Stenotrophomonas maltophilia; assay: Antimicrobial activity against Stenotrophomonas maltophilia KJG harboring ampG with xylE-Gmomega cassette insertion by agar dilution method; procedure, shortened: as §2
[20] = system: Stenotrophomonas maltophilia; assay: Antimicrobial activity against Stenotrophomonas maltophilia KJN2 harboring ampN with xylE-Gmomega cassette insertion by agar dilution method; procedure, shortened: as §2
[21] = system: Stenotrophomonas maltophilia; assay: Antimicrobial activity against Stenotrophomonas maltophilia KJN2 harboring pRK-G plasmid and ampN with xylE-Gmomega cassette insertion by agar dilution method; procedure, shortened: as §2
[22] = system: Stenotrophomonas maltophilia; assay: Antimicrobial activity against Stenotrophomonas maltophilia KJN2 harboring pRK-EcG plasmid and ampN with xylE-Gmomega cassette insertion by agar dilution method; procedure, shortened: as §2

C[C@@H](O)[C@H]1C(=O)N2C(C(=O)O)=C(S[C@@H]3CN[C@H](C(=O)N(C)C)C3)[C@H](C)[C@H]12 [MEROPENEM]
MIC [1]: 0.75 µg/mL (≈ 1.96 µM)
MIC [2]: 0.5 µg/mL (≈ 1.3 µM)
MIC [3]: > 32 µg/mL
MIC [4]: 0.38 µg/mL (≈ 0.991 µM)
MIC [5]: > 32 µg/mL
MIC [6]: > 32 µg/mL
MIC [7]: 0.38 µg/mL (≈ 0.991 µM)
MIC [8]: 0.38 µg/mL (≈ 0.991 µM)
MIC [9]: 0.5 µg/mL (≈ 1.3 µM)
MIC [10]: 0.38 µg/mL (≈ 0.991 µM)

CCN1CCN(C(=O)N[C@@H](C(=O)N[C@@H]2C(=O)N3[C@@H]2SC(C)(C)[C@@H]3C(=O)O)c2ccccc2)C(=O)C1=O [PIPERACILLIN]
MIC [11]: 1020 µg/mL (≈ 1980 µM)
MIC [12]: 32 µg/mL (≈ 61.8 µM)
MIC [13]: 1020 µg/mL (≈ 1980 µM)
MIC [14]: 32 µg/mL (≈ 61.8 µM)
MIC [15]: 1020 µg/mL (≈ 1980 µM)
MIC [16]: 16 µg/mL (≈ 30.9 µM)
MIC [17]: 16 µg/mL (≈ 30.9 µM)
MIC [18]: 1020 µg/mL (≈ 1980 µM)
MIC [19]: 32 µg/mL (≈ 61.8 µM)
MIC [20]: 16 µg/mL (≈ 30.9 µM)
MIC [21]: 32 µg/mL (≈ 61.8 µM)
MIC [22]: 512 µg/mL (≈ 989 µM)
